# Experimental data published in the RNAGym collection of RNA variant scans (doi:10.1126/science.aae0568).
# Variants at the floor of the assay were thinned out.
# B1: tRNA (parent)
# chain: GUUCCGUUGGCGUAAUGGUAACGCGUCUCCCUCCUAAGGAGAAGACUGCGGGUUCGAGUCCCGUACGGAACG
# Variants of: B1
# Assay: yeast fitness relative to wild type (ratio to wild type); higher = fitter; tRNA-Arg(CCU), competitive growth, 37 C, YPD
# Procedure, shortened: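 Genotype frequency changes were the basis for Darwinian fitness relative to wild type. The frequencies came from 100-nucleotide paired-end sequencing of gene amplicons from the start population and each end population of pooled yeast strains with tRNA-Arg(CCU) gene variants at the native locus. Competition ran in YPD at 37°C for 24 hours in six replicates, genotypes needed ≥ 100 starting reads, and estimates < 0.5 were set to 0.5.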
row,Variant,yeast fitness
1,U8C C30G C31G G48A,≤ 0.5
2,U8C C30U A37G,≤ 0.5
3,U8A C34U A43U U59C,0.619
4,U8C C11A U19G A36G U54C A69C,≤ 0.5
5,U8C A43U,1.03
6,U8C A43G,0.93
7,U8C A37C G51A,≤ 0.5
8,U8C A14G C24G C31U C55A,≤ 0.5
9,U8A U26G C29A C46U G58A,≤ 0.5
10,U8C A14U C30A,≤ 0.5
11,U8A G9A C24G A69G,≤ 0.5
12,U8C A14C C30G,≤ 0.5
13,U8C C27G A57C,0.586
14,U8C A21C C30U G52A,≤ 0.5
15,U8A C34U C61A,≤ 0.5
16,U8A U26A C29A C62U,0.537
17,U8C C30G C31G A65C,0.527
18,U8C C24U A45G C46G C55G,≤ 0.5
19,U8C C22A U47A,≤ 0.5
20,U8A U47A,0.619
21,U8A U47C,0.723
22,U8C A15U C33G C62G,≤ 0.5
23,U8C A20U U28A C62U G67U,≤ 0.5
24,U8A C61U G63C A65G,≤ 0.5

row,Variant,yeast fitness
1,U8A U32C G44C C62U,≤ 0.5
2,U8C A37C C49G,≤ 0.5
3,U8A G18C C24A U26A U32C,≤ 0.5
4,U8A G44C C62U,≤ 0.5
5,U8C C11U A36U,≤ 0.5
6,U8C A15C G63A,≤ 0.5
7,U8A G44C,0.788
8,U8A G44A,0.644
9,U8C A21G C46U C62U,0.699
10,U8A G18C C66U,≤ 0.5
11,U8A G18A C30A U32A U35G G56A C60A C62G C66A,≤ 0.5
12,U8C C27U C62G,≤ 0.5
13,U8C C11U A15C A21G C24G U28A,≤ 0.5
14,U8A G17A C24U A69C,0.693
15,U8C A40U A45G,0.527
16,U8C A15G G38C U64A G68A A69C,≤ 0.5
17,U8C C29U G56C,0.538
18,U8A G56U G67A A70C,≤ 0.5
19,U8A G41C C62U A65U,≤ 0.5
20,U8C A14U A42C G52A G56C,≤ 0.5
21,U8C A45U,0.923
22,U8C C31G,0.81
23,U8C C11U C31U,0.576
24,U8A G9A A21C,≤ 0.5

row,Variant,yeast fitness
1,U8A G39C A65G,≤ 0.5
2,U8A C55G,≤ 0.5
3,U8A C55U,≤ 0.5
4,U8A G10A U13C A14U C27G U47C C62A,≤ 0.5
5,U8C A20G C66A,≤ 0.5
6,U8A U28A C31G A65U A69C,≤ 0.5
7,U8C C27U U35A U59C,≤ 0.5
8,U8A U19C,0.805
9,U8C A15C U32A A70C,≤ 0.5
10,U8A G56A,0.701
11,U8C C29A C34G A36G A40C U47A,≤ 0.5
12,U8A C33U C66A,≤ 0.5
13,U8C A14G G23A,≤ 0.5
14,U8A G38C,0.647
15,U8C C24A C46G G52C U59A,≤ 0.5
16,U8A G10A G67C A69U,≤ 0.5
17,U8A C60U,0.551
18,U8A U64G,0.554
19,U8C C27U C31A G68A,≤ 0.5
20,U8C C27U C31A G56A,≤ 0.5
21,U8C C11A A43U G48C C60G,≤ 0.5
22,U8C A15C A20U,0.544
23,U8C A20C A21C A36U A45C,≤ 0.5
24,U8A G12A A20C,≤ 0.5

row,Variant,yeast fitness
1,U8C A15U U16A U26A,≤ 0.5
2,U8A C31U G58A C61G C66U,≤ 0.5
3,U8A U32C,0.648
4,U8C C27U G48A C49U,0.686
5,U8A G9C A15G U54A,≤ 0.5
6,U8A G44C A57U C62U,≤ 0.5
7,U8A G58C,0.764
8,U8C A36G G44A C46U,0.674
9,U8C C27U G51A A57U,0.541
10,U8A G25C C31G,≤ 0.5
11,U8C C24G G38C,≤ 0.5
12,U8A U28C C33A,≤ 0.5
13,U8A G18A U47G U54A,≤ 0.5
14,U8C A20U,0.92
15,U8C A20C,0.985
16,U8C A20G,0.941
17,U8C A70U,0.994
18,U8C C27G G44A,≤ 0.5
19,U8A G44A C60U G67C,0.576
20,U8C A65U,0.957
21,U8C C27G A57C A70U,≤ 0.5
22,U8A C61A G67A,0.528
23,U8C C27A A36U A37U,≤ 0.5
24,U8A C31A C61U,≤ 0.5

row,Variant,yeast fitness
1,U8C A45G C49A,0.574
2,U8C A14G C27U U32A,≤ 0.5
3,U8C C11G A15C A70C,≤ 0.5
4,U8C A40G A43C A69U,≤ 0.5
5,U8A U28A C33A A36U A57G,≤ 0.5
6,U8A G39C A43G,0.605
7,U8A G12A A14C G67U,0.65
8,U8A G67C,0.736
9,U8A G67U,0.636
10,U8A U13A A14C U16C G67A,≤ 0.5
11,U8C C29U G39C A40U,≤ 0.5
12,U8A U28G,0.661
13,U8C C22G C49U G63A U64C,≤ 0.5
14,U8C A36G A70C,0.644
15,U8C A21U A69U,0.527
16,U8C A45C A65C,≤ 0.5
17,U8C A36C G41A G68A A69C,≤ 0.5
18,U8A G12C G17A C29U G38A G44C G50A,≤ 0.5
19,U8C C29U G38C A40C,≤ 0.5
20,U8C A42G C55A,≤ 0.5
21,U8A U19G C24G U32A,≤ 0.5
22,U8A G17A U32A A43G,≤ 0.5
23,U8C A15U G25A C34G U54A A65U,0.541
24,U8A G18A C27U C31A,≤ 0.5

row,Variant,yeast fitness
1,U8A G18C U19C A20C A36G U64A G67C,≤ 0.5
2,U8C C22U C31U,0.54
3,U8A G17A U26C C29G U35A A42G A69U,≤ 0.5
4,U8C C30U C31A C33G C60A,0.586
5,U8C C30A G39A U47A G63C,≤ 0.5
6,U8C C11G A15U A20G A21G G38C C60G,0.568
7,U8A U13A C29G A45C G68C A69G,≤ 0.5
8,U8A C33A A40G,≤ 0.5
9,U8A C33A A40C,≤ 0.5
10,U8A G50A A69U,0.589
11,U8C A15C A45C C62G,0.535
12,U8C A14G A20U C30G A37G G44A,≤ 0.5
13,U8C C11A G25C C29U A65C A70U,≤ 0.5
14,U8A C33U A65G,≤ 0.5
15,U8A C33U A65U,0.502
16,U8A C30U C46A U54A A57G,≤ 0.5
17,U8A G23A C30G A65U,0.55
18,U8C A45C G56A,0.798
19,U8A G18A C30G A40C U47C,≤ 0.5
20,U8A G18C G25C C60U C61A,≤ 0.5
21,U8A C34A A45C A65C,0.718
22,U8C C11U G58U C61A,≤ 0.5
23,U8C C11U U16G A21C C31G G39A G56C,≤ 0.5
24,U8A U16G,0.628

row,Variant,yeast fitness
1,U8A U26G U35C G63A A70G,≤ 0.5
2,U8C A42U U53A,≤ 0.5
3,U8C C22A C33G G39C C46U,≤ 0.5
4,U8C C22A C33G G39C C46U G52A C66U,≤ 0.5
5,U8C C27U G41C C61G,0.551
6,U8C C31A G41A,≤ 0.5
7,U8A U28A C33A A36U,0.541
8,U8A G23A U32G C60U U64G A69C,≤ 0.5
9,U8C C24G C27U C55A,≤ 0.5
10,U8C A15U G25A C34G U54A,≤ 0.5
11,U8A G10C C27A G48A,≤ 0.5
12,U8C A21U C27G C29U U32C,≤ 0.5
13,U8A C31G A65U,≤ 0.5
14,U8A U59A C66G A70C,≤ 0.5
15,U8A C60G G67A,≤ 0.5
16,U8C A37G G38C G51A,≤ 0.5
17,U8C A21U G56C G63A U64C G67C,≤ 0.5
18,U8A C61U,0.718
19,U8A G12A A21G C62U,0.697
20,U8C A14U C49A,≤ 0.5
21,U8C A14C,0.66
22,U8C A14G,0.934
23,U8C A21U G39C G50A,≤ 0.5
